What was measured:
Type in all cases: functional
MDA-MB-468 = experiment: Cytotoxicity against human MDA-MB-468 cells assessed as cell growth at 10^-5 M after 48 hrs by SRB assay; conditions: MDA-MB-468, 48 h, read-out: Activity
Procedure, shortened: (§1)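 NCI 60-cell-line one-dose primary screen: cells inoculated and preincubated 24–48 h, then test agent added at a single 10^-5 M concentration for a further 48 h. Endpoint is sulforhodamine B protein staining read spectrophotometrically. Reported as percent growth relative to untreated control cells.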

SK-MEL-2 = experiment: Cytotoxicity against human SK-MEL-2 cells assessed as cell growth at 10^-5 M after 48 hrs by SRB assay; conditions: SK-MEL-2, 48 h, read-out: Activity
Procedure, shortened: (§2)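 NCI human tumor cell line panel from nine cancer types. Each line was inoculated and preincubated 24–48 h, then exposed to a single concentration (10^-5 M) for 48 h. Growth was read by sulforhodamine B protein staining, measured spectrophotometrically. Value reported as percent growth of treated cells relative to untreated controls.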

Malme-3M = experiment: Growth inhibition of human MALME-3M cells after 48 hrs by SRB assay
Procedure, shortened: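 NCI panel of about 60 human tumor lines, 48 h continuous exposure at five 10-fold dilutions from 10^-4 to 10^-8 M. SRB protein staining was read as absorbance at time zero, in untreated controls and at each concentration. GI50 is the concentration giving 50% lower net protein increase than controls. TGI is where Ti = Tz, and LC50 is 50% protein loss versus start.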

[1] = tested on: Photobacterium leiognathi; experiment: Antibacterial activity against Photobacterium leiognathi Sh1 assessed as inhibition of bacterial luminescence at 0.25 mg/mL after 10 mins by bioluminometry-based acute action test; design: scale not given: the % may be the effect or the level left
Procedure, shortened: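 Marine P. leiognathi Sh1 (Azov Sea shrimp isolate) diluted in chloride solution to 10^5 cells/mL; compounds suspended in DMSO mixed with 1 mL bacterial suspension. Acute test: 10 min at 25 °C, then bioluminescence measured by bioluminometer as % of compound-free control. Tetracycline reference.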

PC-3 = experiment: Cytotoxicity against human PC3 cells assessed as cell growth at 10^-5 M after 48 hrs by SRB assay; conditions: PC-3, 48 h, read-out: Activity; procedure, shortened: as §2
U-251 [2] = experiment: Cytotoxicity against human U251 cells assessed as cell growth at 10^-5 M after 48 hrs by SRB assay; conditions: U-251, 48 h, read-out: Activity; procedure, shortened: as §2
EKVX = experiment: Cytotoxicity against human EKVX cells assessed as cell growth at 10^-5 M after 48 hrs by SRB assay; conditions: read-out: Activity; procedure, shortened: as §1
UACC-62 = experiment: Growth inhibition of human UACC62 cells after 48 hrs by SRB assay; conditions: UACC-62, 48 h
Procedure, shortened: (§3)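 NCI 60-cell-line human tumor panel. Cells were inoculated and preincubated for 24–48 h, then exposed continuously to compound for 48 h. Primary screen used a single 10^-5 M concentration. Growth was measured by sulforhodamine B protein staining, read spectrophotometrically, and reported as percent growth versus untreated controls. Selected compounds were also run at five 10-fold dilutions (10^-4 to 10^-8 M) to derive GI50 from time-zero-corrected absorbances.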

IGROV-1 = experiment: Cytotoxicity against human IGROV1 cells assessed as cell growth at 10^-5 M after 48 hrs by SRB assay; conditions: IGROV-1, 48 h, read-out: Activity; procedure, shortened: as §1
SNB-75 = experiment: Cytotoxicity against human SNB75 cells assessed as cell growth at 10^-5 M after 48 hrs by SRB assay; conditions: SNB-75, 48 h, read-out: Activity; procedure, shortened: as §2
UACC-257 = experiment: Cytotoxicity against human UACC257 cells assessed as cell growth at 10^-5 M after 48 hrs by SRB assay; conditions: UACC-257, 48 h, read-out: Activity; procedure, shortened: as §2
UO-31 = experiment: Cytotoxicity against human UO31 cells assessed as cell growth at 10^-5 M after 48 hrs by SRB assay; conditions: UO-31, 48 h, read-out: Activity; procedure, shortened: as §2
Staphylococcus aureus = experiment: Antibacterial activity against Staphylococcus aureus assessed as zone of inhibition at 0.5 mg/mL after 24 hrs by stiff-plate agar-diffusion method; conditions: read-out: DIZ
U-251 [3] = experiment: Growth inhibition of human U251 cells after 48 hrs by SRB assay; conditions: U-251, 48 h; procedure, shortened: as §3
[4] = read-out: pLC50 (the source's name) (converted)

CCC1C2CCC(C2)C1NC(=O)CSc1nc2ccccc2c2nc(=O)c(-c3ccc(OC)cc3)nn12 (stereo not given)
growth at 10 µM (MDA-MB-468): -59.5% | growth at 10 µM (SK-MEL-2): 56.5% | GI50 (Malme-3M): 3.89 µM | CC50 (Malme-3M; [4]): > 50.1 µM | TGI (Malme-3M; read-out: pTGI (converted)): 24.5 µM | Activity [1]: 90.9% | growth at 10 µM (PC-3): 55.1% | growth at 10 µM (U-251 [2]): -98.9% | growth at 10 µM (EKVX): 25.6% | GI50 (UACC-62): 3.55 µM | CC50 (UACC-62; [4]): > 50.1 µM | TGI (UACC-62; read-out: pTGI (converted)): 26.3 µM | growth at 10 µM (IGROV-1): 17% | growth at 10 µM (SNB-75): 4.94% | growth at 10 µM (UACC-257): 55.6% | growth at 10 µM (UO-31): -12.7% | zone of inhibition at 500 µg/mL (Staphylococcus aureus): 0 mm | GI50 (U-251 [3]): 1 µM | CC50 (U-251 [3]; [4]): 5.75 µM | TGI (U-251 [3]; read-out: pTGI (converted)): 2.29 µM

From ChEMBL document CHEMBL1914438, “Synthesis and biological activity of novel N-cycloalkyl-(cycloalkylaryl)-2-[(3-R-2-oxo-2H-[1,2,4]triazino[2,3-c]quinazoline-6-yl)thio]acetamides” (2011)
